Laboratory results from paper PMC7172891 (Peptides, 2008).

Key:
HIV-1 = conditions: cited from earlier work
[1] = PC/Chol (1:1) LUV, probe dilution assay; cited from earlier work
HSV-1 = HSV-1 virus entry assay: plaque inhibition on Vero cells; assay type: cell-based; conditions: for activity in dose-dependent inhibition assay of HSV entry: co-treatment, up to 500 μM, Vero cells; for inhibition of HSV-1 infectivity, cell pre-exposure: peptide 250 μM, Vero cells treated with peptide before viral challenge
[2] = Circular dichroism: helix content and oligomeric state; assay type: physicochemical; conditions: for ratio θ222/θ208 (monomer about 0.8, oligomer above 1.0) / percentage of helix (CD, ellipticity at 222 nm): peptide 20 μM
Procedure, shortened: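 CD spectra at room temperature in 1.0 or 0.1 cm quartz cells. Peptide 20 μM titrated in varying % TFE; 5–200 μM series in buffer, 20% TFE and […]. For lipid samples, peptide in TFE was mixed with lipid in chloroform, dried, lyophilised and rehydrated in water to 0.9 mM final lipid. Scans averaged (three, 260–195 nm), blank-corrected, converted to MRE.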

[3] = Solubility / precipitation observations; assay type: physicochemical
[4] = Native gel electrophoresis: oligomeric state of peptides; assay type: physicochemical; conditions: without SDS and with 4 mM and 5 mM SDS
Procedure, shortened: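 Peptide solution (1 mM in phosphate buffer pH 7.3, before mixing) incubated alone or with 4 or 5 mM SDS for 5 min at 25 °C. Non-denaturing PAGE with 4% stacking and 12% separating gel, run 2.5 h at constant 30 mA. Bands visualised with Coomassie R-250.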

[5] = system: parainfluenza-2 virus (PIV-2); assay: Inhibition of PIV-2 infectivity, co-exposure mode; assay type: cell-based; conditions: peptide 250 and 500 μM
Procedure, shortened: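 Co-exposure: cells and virus inoculum incubated together with peptide for 45 min at 37 °C. Non-penetrated virus inactivated with low-pH citrate buffer. Cells then held 48 h at 37 °C in DMEM with CMC, and plaques counted. Run in triplicate. Percent inhibition calculated against no-peptide control, with standard deviations; scrambled peptides run in parallel.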

Substance: Enfuvirtide
- inhibition of HIV-1 (HIV-1): active at low nanomolar concentration

Substance: TWLATRGLLRSPGRYVYFSPSASTWPVGIWTTGELVLGCDAAL [gH220–262]
- ability to induce fusion of vesicles (lipid mixing), previously reported [1]: able to induce fusion
- activity in dose-dependent inhibition assay of HSV entry (HSV-1): non-significant activity

Substance: GLASTLTRWAHYNALIRAF [gH626–644]
- ability to induce fusion of vesicles (lipid mixing), previously reported [1]: able to induce fusion
- inhibition of HSV-1 infectivity, cell pre-exposure (HSV-1): partially inhibit viral entry
- ratio θ222/θ208 (monomer about 0.8, oligomer above 1.0) ([2]; 20% TFE, TFE titration): approximately 1.05
- helicity (CD, ellipticity at 222 nm) ([2]; 20% TFE, peptide 5 μM): about 19%
- percentage of helix (CD, ellipticity at 222 nm) ([2]; 20% TFE, room temperature): 27%
- ratio θ222/θ208 over peptide concentration ([2]; 20% TFE, peptide 5–200 μM): around 1
- concentration at which the peptide already oligomerises (CD) ([2]; CD data): 50 µM
- conformation in buffer solution (CD) ([2]; buffer solution, spectra unaltered over 5–200 μM): random coil conformation
- ratio θ222/θ208 (monomer about 0.8, oligomer above 1.0) ([2]; higher percentages of TFE): 0.76
- percentage of helix (CD, ellipticity at 222 nm) ([2]; increasing (higher) concentrations of TFE): approximately 35%
- precipitation in inhibition experiments ([3]; 500 μM): probably indicating a precipitation of the peptide at this concentration
- precipitation / macroscopic aggregation ([3]; in presence of membranes, concentrations assayed in CD studies (5–200 μM)): did not precipitate or otherwise form macroscopic aggregates
- oligomer order in NATIVE-PAGE [4]: forms higher order oligomers compared to gH493–512
- effect on parainfluenzavirus-2 (PIV-2) infectivity [5]: none of these peptides exerted any significant effect

Substance: AAHLIDALYAEFLGGRVLTTPVVHRALFYASAVLRQPFLAGVPSA [gH493–537]
- ability to induce fusion of vesicles (lipid mixing), previously reported [1]: able to induce fusion
- inhibition of HSV-1 infectivity, post-exposure treatment (HSV-1; peptide 250 μM added after 45 min infection of Vero cells): not active
- inhibition of HSV-1 infectivity, cell pre-exposure (HSV-1): not active

Substance: RLTGLLATSGFAFVNAAHANGAVCLSDLLGFLAHSRALAG [gH381–420]
- ability to induce fusion of vesicles (lipid mixing), previously reported [1]: able to induce fusion
- activity in dose-dependent inhibition assay of HSV entry (HSV-1): non-significant activity
